The structures appear in SMILES notation. Bounds are passed on as bounds.

The target of data set [1] is Glycogen synthase kinase-3 beta (Homo sapiens, UniProt P49841). As to the kind of experiment: Inhibition of recombinant human GSK-3beta using GS-2 peptide as substrate incubated for 30 mins in presence of ATP by kinase-glo luminescence assay. A general note: Kinase-Glo reads ATP consumption through a luciferase reaction.
Data set [2] deals with NB-4. Briefly: Cytotoxicity against human NB-4 cells assessed as reduction in cell viability measured after 24 hrs by CCK-8 assay. In kind it is functional, cell-based. As to conditions: NB-4, 24 h. The essentials:
(§1)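 Cells were grown in RPMI-1640 or high-glucose DMEM with 10% FBS at 37 °C, 5% CO2, and seeded at 3 × 10^4 cells/well. Exposure was 24 h across serial concentrations (0−1000 μM in the screen). […] Three independent experiments, mean ± SEM.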
In general terms: Tetrazolium dyes change colour on reduction, which living cells bring about.

In data set [3] the test system is MOLT-4. As to the kind of experiment: Cytotoxicity against human MOLT-4 cells assessed as reduction in cell viability measured after 24 hrs by CCK-8 assay. The class given is functional, cell-based. Particulars: MOLT-4, 24 h. In a few lines:
as §1

Data set [4] has as its system HL-60. Briefly: Cytotoxicity against human HL-60 cells assessed as reduction in cell viability measured after 24 hrs by CCK-8 assay. The class given is functional, cell-based. Particulars: HL-60, 24 h. The essentials:
as §1

Data set [5] deals with Raji. Briefly: Cytotoxicity against human Raji cells assessed as reduction in cell viability measured after 24 hrs by CCK-8 assay. The class given is functional, cell-based. The essentials: as §1
For data set [6], the target named is Glycogen synthase kinase-3 alpha (Homo sapiens) (UniProt P49840). As to the kind of experiment: Inhibition of recombinant human GSK-3alpha at 100 uM by mobility shift assay relative to control.
For data set [7], the target named is Vascular endothelial growth factor receptor 1 (Homo sapiens) (UniProt P17948). Briefly: Inhibition of Flt-1 (unknown origin) at 100 uM incubated for 60 mins by ELISA relative to control. The essentials:
(§2)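 Tyrosine kinase ELISA on plates precoated with poly(Glu,Tyr) 4:1 substrate. Reaction used 10 μM ATP in buffer (50 mM HEPES pH 7.4, 50 mM MgCl2, 0.5 mM MnCl2, 0.2 mM Na3VO4, 1 mM DTT) with compound in 1% DMSO. Purified kinase started the reaction, 60 min at 37 °C. Detection by anti-phosphotyrosine PY99 then HRP anti-mouse IgG with o-phenylenediamine/H2O2. Read at 490 nm; inhibition = [1 − A490/A490 control] × 100%.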
A general note: In an ELISA, binding on a coated surface is turned into a signal by an enzyme label.

The target of data set [8] is Vascular endothelial growth factor receptor 2 (Homo sapiens) (UniProt P35968). Briefly: Inhibition of KDR (unknown origin) at 100 uM incubated for 60 mins by ELISA relative to control. The essentials: as §2
Data set [9] concerns the target Fibroblast growth factor receptor 1 (Homo sapiens) (UniProt P11362). Briefly: Inhibition of FGFR1 (unknown origin) at 100 uM incubated for 60 mins by ELISA relative to control. In a few lines: as §2
Data set [10] has as its target Platelet-derived growth factor receptor alpha (Homo sapiens) (UniProt P16234). Briefly: Inhibition of PDGFRalpha (unknown origin) at 100 uM incubated for 60 mins by ELISA relative to control. In a few lines:
as §2

Data set [11] concerns the target Platelet-derived growth factor receptor beta (Homo sapiens) (UniProt P09619). Briefly: Inhibition of PDGFRbeta (unknown origin) at 100 uM incubated for 60 mins by ELISA relative to control. In a few lines: as §2
For data set [12], the target named is Mast/stem cell growth factor receptor Kit (Homo sapiens) (UniProt P10721). Briefly: Inhibition of c-Kit (unknown origin) at 100 uM incubated for 60 mins by ELISA relative to control. The essentials:
as §2

In data set [13] the target is Proto-oncogene tyrosine-protein kinase receptor Ret (Homo sapiens) (UniProt P07949). Briefly: Inhibition of RET (unknown origin) at 100 uM incubated for 60 mins by ELISA relative to control. The essentials:
as §2

In data set [14] the target is Receptor tyrosine-protein kinase erbB-4 (Homo sapiens) (UniProt Q15303). As to the kind of experiment: Inhibition of ERBB4 (unknown origin) at 100 uM incubated for 60 min by ELISA relative to control. In a few lines:
as §2

The target of data set [15] is Casein kinase 2 (Homo sapiens) (UniProt P67870+P68400+P19784+Q8NEV1). Briefly: Inhibition of CK2 (unknown origin) at 100 uM incubated for 60 mins by Millipore Kinase Profiler service relative to control.
Data set [16] is filed under the species Homo sapiens. Briefly: Inhibition of PKA (unknown origin) at 100 uM incubated for 60 mins by Millipore Kinase Profiler service relative to control.
The test system of data set [17] is NB4-DR1. Briefly: Antiproliferative activity against human NB4-DR1 cells assessed as reduction in cell viability incubated for 24 hrs by CCK-8 assay. In kind it is functional, cell-based. As to conditions: NB4-DR1, 24 h. In a few lines: as §1
The nature of data set [18]: Cytotoxicity against human L02 cells assessed as cell viability at 0 to 50 uM incubated for 24 hrs by CCK-8 assay relative to control. Particulars: dose 0-50 µM, read-out: Activity. The class given is cell-based. In a few lines: (§3)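 HUVEC and LO2 normal cells were cultured in RPMI-1640 or DMEM with 10% FBS at 37 °C, 5% CO2, and seeded at 3 × 10^4 cells/well. They were exposed for 24 h to graded concentrations. CCK-8 incubation was 3 h at 37 °C, with A450 read and viability expressed versus untreated control. Three independent experiments, mean ± SEM.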

A short description of data set [19]: Cytotoxicity against HUVEC assessed as cell viability at 0 to 50 uM incubated for 24 hrs by CCK-8 assay relative to control. In kind it is cell-based. As to conditions: human, dose 0-50 µM, read-out: Activity. In a few lines:
as §3

Data set [20] has as its target Fibroblast growth factor receptor 1 (Homo sapiens) (UniProt P11362). As to the kind of experiment: Inhibition of FGFR1 (unknown origin) incubated for 60 mins by ELISA. As to conditions: dose 100.0 µM.

Sequence of Glycogen synthase kinase-3 beta (P49841 whole entry): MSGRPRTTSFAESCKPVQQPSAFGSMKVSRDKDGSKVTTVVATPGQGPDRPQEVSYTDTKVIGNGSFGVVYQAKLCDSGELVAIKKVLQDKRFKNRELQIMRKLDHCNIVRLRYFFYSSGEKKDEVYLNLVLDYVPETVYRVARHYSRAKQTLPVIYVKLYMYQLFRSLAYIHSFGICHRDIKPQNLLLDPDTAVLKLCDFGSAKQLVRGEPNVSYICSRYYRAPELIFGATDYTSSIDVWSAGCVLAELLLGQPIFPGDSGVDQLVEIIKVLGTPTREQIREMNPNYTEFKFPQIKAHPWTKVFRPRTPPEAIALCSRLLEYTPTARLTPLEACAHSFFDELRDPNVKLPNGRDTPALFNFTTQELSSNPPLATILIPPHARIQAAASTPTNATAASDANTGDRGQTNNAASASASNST
Sequence of Glycogen synthase kinase-3 alpha (Homo sapiens) (P49840 2-483 limits assumed): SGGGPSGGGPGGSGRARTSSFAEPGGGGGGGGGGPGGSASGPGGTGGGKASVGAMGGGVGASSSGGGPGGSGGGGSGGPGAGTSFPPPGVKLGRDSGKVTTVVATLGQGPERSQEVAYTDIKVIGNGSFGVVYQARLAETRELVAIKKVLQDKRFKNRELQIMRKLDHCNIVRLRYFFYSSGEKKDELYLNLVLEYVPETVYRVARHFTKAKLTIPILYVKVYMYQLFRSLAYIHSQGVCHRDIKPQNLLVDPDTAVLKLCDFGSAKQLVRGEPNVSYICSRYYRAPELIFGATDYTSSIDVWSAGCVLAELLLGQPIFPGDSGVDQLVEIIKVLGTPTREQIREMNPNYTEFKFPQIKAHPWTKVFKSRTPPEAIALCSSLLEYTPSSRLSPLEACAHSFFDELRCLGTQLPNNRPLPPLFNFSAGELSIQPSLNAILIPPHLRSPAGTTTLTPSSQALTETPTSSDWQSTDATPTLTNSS
Sequence of Fibroblast growth factor receptor 1 (Homo sapiens) (P11362 22-822 limits assumed): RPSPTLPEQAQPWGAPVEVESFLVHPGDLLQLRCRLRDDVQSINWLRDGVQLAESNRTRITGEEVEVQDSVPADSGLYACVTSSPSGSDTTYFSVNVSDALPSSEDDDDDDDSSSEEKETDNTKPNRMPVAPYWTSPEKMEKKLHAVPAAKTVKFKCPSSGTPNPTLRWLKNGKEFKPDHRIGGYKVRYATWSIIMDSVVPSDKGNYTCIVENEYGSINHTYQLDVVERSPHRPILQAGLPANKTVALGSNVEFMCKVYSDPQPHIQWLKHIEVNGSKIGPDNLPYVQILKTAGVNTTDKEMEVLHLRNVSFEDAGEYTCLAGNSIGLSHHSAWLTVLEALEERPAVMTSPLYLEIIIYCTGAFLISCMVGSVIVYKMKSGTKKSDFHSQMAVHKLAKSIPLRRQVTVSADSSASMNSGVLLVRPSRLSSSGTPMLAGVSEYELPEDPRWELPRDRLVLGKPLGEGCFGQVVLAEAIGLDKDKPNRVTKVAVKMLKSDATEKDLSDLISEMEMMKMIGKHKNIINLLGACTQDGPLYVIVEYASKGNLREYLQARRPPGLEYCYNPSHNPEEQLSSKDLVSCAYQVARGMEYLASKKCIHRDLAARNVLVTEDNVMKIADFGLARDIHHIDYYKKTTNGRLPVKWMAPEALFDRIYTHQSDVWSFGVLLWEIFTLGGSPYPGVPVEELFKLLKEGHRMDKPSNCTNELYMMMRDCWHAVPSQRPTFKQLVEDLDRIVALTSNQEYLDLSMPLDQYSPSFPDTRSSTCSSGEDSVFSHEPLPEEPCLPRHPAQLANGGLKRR
Sequence of Mast/stem cell growth factor receptor Kit (Homo sapiens) (P10721 whole entry): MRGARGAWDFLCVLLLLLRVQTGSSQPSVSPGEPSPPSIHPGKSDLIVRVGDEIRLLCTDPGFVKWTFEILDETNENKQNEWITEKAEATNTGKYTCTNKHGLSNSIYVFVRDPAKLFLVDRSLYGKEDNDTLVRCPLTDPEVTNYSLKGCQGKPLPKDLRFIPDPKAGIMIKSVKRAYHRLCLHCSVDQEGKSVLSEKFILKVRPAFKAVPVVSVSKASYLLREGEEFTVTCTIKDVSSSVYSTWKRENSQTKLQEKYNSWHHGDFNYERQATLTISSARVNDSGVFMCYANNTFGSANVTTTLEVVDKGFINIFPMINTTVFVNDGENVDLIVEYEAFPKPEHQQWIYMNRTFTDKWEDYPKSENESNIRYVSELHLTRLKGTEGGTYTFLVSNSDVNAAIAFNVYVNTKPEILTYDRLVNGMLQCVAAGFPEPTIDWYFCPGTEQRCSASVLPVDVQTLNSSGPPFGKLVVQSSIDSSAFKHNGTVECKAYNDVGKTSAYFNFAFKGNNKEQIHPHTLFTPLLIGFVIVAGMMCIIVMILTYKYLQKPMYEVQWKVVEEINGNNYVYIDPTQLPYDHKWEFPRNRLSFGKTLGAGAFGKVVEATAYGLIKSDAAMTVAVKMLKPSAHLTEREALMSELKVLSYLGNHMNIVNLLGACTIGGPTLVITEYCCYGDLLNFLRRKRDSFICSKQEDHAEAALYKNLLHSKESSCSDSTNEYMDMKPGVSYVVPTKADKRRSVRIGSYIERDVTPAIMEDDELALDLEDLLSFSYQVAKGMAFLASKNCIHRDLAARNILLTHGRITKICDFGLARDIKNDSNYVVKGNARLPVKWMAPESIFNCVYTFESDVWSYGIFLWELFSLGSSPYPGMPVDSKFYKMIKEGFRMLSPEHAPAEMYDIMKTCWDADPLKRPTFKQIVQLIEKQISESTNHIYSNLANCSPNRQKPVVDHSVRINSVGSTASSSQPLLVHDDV
Sequence of Platelet-derived growth factor receptor beta (Homo sapiens) (P09619 whole entry): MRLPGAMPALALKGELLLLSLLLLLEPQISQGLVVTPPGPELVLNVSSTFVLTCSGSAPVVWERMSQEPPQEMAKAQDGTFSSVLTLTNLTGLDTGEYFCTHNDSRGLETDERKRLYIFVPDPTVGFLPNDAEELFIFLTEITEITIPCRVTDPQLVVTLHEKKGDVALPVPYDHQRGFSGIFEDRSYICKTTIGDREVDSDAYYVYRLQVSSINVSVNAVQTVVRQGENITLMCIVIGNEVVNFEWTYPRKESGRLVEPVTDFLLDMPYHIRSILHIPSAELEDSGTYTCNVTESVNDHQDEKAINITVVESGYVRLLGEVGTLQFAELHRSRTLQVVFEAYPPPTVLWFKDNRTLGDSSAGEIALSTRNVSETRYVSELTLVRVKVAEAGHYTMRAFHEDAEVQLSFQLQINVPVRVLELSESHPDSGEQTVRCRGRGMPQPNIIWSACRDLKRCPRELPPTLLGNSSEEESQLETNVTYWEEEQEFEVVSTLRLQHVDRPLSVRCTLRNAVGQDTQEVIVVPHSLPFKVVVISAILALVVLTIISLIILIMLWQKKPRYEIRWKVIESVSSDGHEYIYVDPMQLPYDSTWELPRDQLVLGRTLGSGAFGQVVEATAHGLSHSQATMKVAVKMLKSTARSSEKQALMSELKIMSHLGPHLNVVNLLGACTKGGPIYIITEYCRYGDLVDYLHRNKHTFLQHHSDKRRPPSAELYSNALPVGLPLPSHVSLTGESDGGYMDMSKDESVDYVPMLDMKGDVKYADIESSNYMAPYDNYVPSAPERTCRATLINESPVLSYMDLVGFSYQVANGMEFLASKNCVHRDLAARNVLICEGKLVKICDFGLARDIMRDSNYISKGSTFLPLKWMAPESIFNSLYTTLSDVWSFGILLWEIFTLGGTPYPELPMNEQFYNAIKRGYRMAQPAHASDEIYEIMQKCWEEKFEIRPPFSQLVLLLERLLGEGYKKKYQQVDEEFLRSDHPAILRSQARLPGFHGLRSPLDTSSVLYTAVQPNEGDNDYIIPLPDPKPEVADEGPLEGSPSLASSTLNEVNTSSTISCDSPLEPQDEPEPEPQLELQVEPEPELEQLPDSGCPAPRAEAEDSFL
Sequence of Platelet-derived growth factor receptor alpha (Homo sapiens) (P16234 whole entry): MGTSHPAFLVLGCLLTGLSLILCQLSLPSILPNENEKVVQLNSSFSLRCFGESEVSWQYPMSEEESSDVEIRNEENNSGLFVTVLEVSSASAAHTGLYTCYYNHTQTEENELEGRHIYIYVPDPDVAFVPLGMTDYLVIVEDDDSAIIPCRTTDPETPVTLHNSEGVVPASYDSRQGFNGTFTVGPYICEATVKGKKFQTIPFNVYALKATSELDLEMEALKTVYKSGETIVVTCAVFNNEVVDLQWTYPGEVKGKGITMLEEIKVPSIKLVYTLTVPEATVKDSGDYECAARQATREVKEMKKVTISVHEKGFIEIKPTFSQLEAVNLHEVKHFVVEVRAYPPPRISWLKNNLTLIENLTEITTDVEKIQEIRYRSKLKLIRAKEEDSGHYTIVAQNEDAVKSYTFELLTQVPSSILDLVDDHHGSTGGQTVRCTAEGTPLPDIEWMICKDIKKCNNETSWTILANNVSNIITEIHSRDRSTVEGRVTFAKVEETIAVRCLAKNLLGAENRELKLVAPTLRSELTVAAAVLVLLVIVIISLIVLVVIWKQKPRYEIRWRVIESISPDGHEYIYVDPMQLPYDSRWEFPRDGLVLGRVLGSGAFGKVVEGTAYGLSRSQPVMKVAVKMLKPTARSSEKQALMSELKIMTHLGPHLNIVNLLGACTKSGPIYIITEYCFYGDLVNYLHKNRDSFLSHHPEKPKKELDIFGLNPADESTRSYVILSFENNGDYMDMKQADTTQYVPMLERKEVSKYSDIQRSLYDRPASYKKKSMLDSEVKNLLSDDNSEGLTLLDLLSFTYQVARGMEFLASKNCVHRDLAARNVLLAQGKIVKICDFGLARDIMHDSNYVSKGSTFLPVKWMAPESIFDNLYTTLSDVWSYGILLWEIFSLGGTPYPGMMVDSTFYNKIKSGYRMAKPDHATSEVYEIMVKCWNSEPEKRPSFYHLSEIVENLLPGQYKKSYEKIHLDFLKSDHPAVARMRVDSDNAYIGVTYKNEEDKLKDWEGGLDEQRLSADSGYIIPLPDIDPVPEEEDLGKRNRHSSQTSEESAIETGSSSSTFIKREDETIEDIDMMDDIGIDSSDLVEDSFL

One may read the IC50 as the concentration at which inhibition is half-maximal. Usually inhibition stands for how much of the control response was suppressed. Regarding `C=CC(=O)N1C(=O)CC(c2ccc(-c3ccccc3)cc2)Sc2ccccc21` (stereo unspecified), the IC50 in [1] amounted to 5.8 µM; in [2], 57.7 µM; in [3] it was 97.5 µM; in [4] it was 118 µM; in data set [5], 56.3 µM. Besides, the inhibition in data set [6] was 13.4%.
For the compound `C=CC(=O)N1C(=O)CC(c2ccc(C#N)cc2)Sc2ccccc21` (stereo unspecified), the IC50 in data set [1] amounted to 6.2 µM; in data set [2] it was 62.4 µM; in data set [3], 88.7 µM; in data set [4], 115 µM; in data set [5] it was 84.5 µM. In data set [6], the inhibition amounted to 92.9%.
In the case of `C=CC(=O)N1C(=O)CC(c2ccc(Br)cc2)Sc2ccccc21` (stereo unspecified), the half-inhibitory concentration (IC50) in data set [1] amounted to 6.4 µM; in [2], 59.4 µM; in data set [3], 106 µM; in [4], 126 µM; in data set [5], 51.3 µM. Besides, the inhibition in data set [6] stood at 33.4%.
For the compound `C=CC(=O)N1C(=O)CC(c2cccs2)Sc2ccccc21` (stereo unspecified), the IC50 in data set [1] stood at 4.9 µM; in [2], 765 µM; in [3] it was 557 µM; in [4] it was 695 µM; in data set [5] it was 659 µM. Also, the inhibition in data set [7] was 0%; in data set [8] it was 3.1%; in [9] it was 18.8%; in [10], 0%; in data set [11], 7.8%; in data set [12] it was 26.3%. For the same compound, the inhibition in [13] turned out to be 0%; in [14], 0%; in [15] it was 0%; in [16], 22%.
As for `C=CC(=O)N1C(=O)CC(c2ccc(C(=O)OC)cc2)Sc2ccccc21` (stereo unspecified), the IC50 amounted to 6 µM in data set [1]; 24.4 µM in data set [2]; 79.6 µM in [3]; 102 µM in data set [4]; 89.6 µM in data set [5]; 93.1 µM in [17]. Also, the viability at 24 h, up to 50 µM in data set [18] and in data set [19] was above 80% throughout.
Regarding `C=CC(=O)N1C(=O)CC(c2ccc(C)cc2)Sc2ccccc21` (stereo unspecified), the IC50 in data set [1] was 4.8 µM; in data set [2] it was 37.3 µM; in [3], 87.6 µM; in data set [4], 94.4 µM; in data set [5] it was 75.5 µM. In addition, the inhibition in [6] stood at 30%.
Take `CCC(=O)N1C(=O)CC(c2cccs2)Sc2ccccc21` (stereo unspecified): the IC50 in data set [1] was above 100 µM.
For the compound `C=CC(=O)N1C(=O)CC(c2ccccc2Cl)Sc2ccccc21` (stereo unspecified), the IC50 in [1] amounted to 2.5 µM; in [2], 33.8 µM; in [3], 80.3 µM; in data set [4] it was 91.4 µM; in [5], 50.4 µM. In [6], the inhibition came out at 61.8%.
On to `C=CC(=O)Nc1ccc(C2CC(=O)Nc3ccccc3S2)cc1` (stereo unspecified), for which, in data set [1], the IC50 is above 100 µM.
Take `C=CC(=O)N1C(=O)CCSc2ccccc21`: the IC50 in data set [1] worked out at 17 µM; in data set [2] it was 22.4 µM; in data set [3], 565 µM; in [4], 44.8 µM; in data set [5], 581 µM.
As to `C=CC(=O)N1C(=O)CC(c2ccccc2C(F)(F)F)Sc2ccccc21` (stereo unspecified), the IC50 worked out at 2.8 µM in [1]; 35.2 µM in [2]; 84.4 µM in data set [3]; 96.4 µM in [4]; 50.3 µM in data set [5]. Also, the inhibition in [6] stood at 32%.
As to `C=CC(=O)NCCN1C(=O)CC(c2ccccc2)Sc2ccccc21` (stereo unspecified), the IC50 in data set [1] was above 100 µM.
For `C=CC(=O)N1C(=O)CC(c2ccc(N3CCOCC3)cc2)Sc2ccccc21` (stereo unspecified), the IC50 in data set [1] was 15 µM; in [2] it was 42.4 µM; in data set [3] it was 65 µM; in [4] it was 98 µM; in data set [5] it was 56.2 µM.
With `C=CC(=O)N1C(=O)CC(c2ccc(C(F)(F)F)cc2)Sc2ccccc21` (stereo unspecified), the IC50 in data set [1] was 15 µM; in data set [2], 38.6 µM; in [3] it was 76.3 µM; in [4], 106 µM; in data set [5], 47.6 µM. Further, the inhibition in data set [6] turned out to be 20%.
Regarding `C=CC(=O)N1C(=O)CC(c2ccc([N+](=O)[O-])cc2)Sc2ccccc21` (stereo unspecified), the IC50 came to 7.5 µM in data set [1]; 37.6 µM in [2]; 91.5 µM in data set [3]; 107 µM in [4]; 34.8 µM in data set [5]. Further, the inhibition in data set [6] was 50.7%.
As to `C=CC(=O)N1C(=O)CC(c2cccc(Cl)c2)Sc2ccccc21` (stereo unspecified), the IC50 in data set [1] worked out at 4 µM; in data set [2], 31.7 µM; in data set [3], 77.5 µM; in data set [4], 93.1 µM; in data set [5], 47.1 µM.
Consider `[Cl-].[Li+]` [CHLOROLITHIUM], for which the results for the IC50 in data set [2] and in data set [17] were 5320 µM and 42500 µM, respectively.
Turning to `C=CC(=O)N1C(=O)CC(c2ccc(Cl)cc2)Sc2ccccc21` (stereo unspecified), the IC50 came out at 6.7 µM in [1]; 22.6 µM in data set [2]; 82.4 µM in data set [3]; 95.7 µM in data set [4]; 18.4 µM in data set [5]; 48.3 µM in [17]. The inhibition in [6] is 46.7%; in data set [7], 7.4%; in data set [8], 0%; in data set [9] it was 88.3%; in [10], 11.1%; in [11] it was 0%. Moreover, the inhibition stood at 14% in data set [12]; 73.9% in data set [13]; 0% in data set [14]; 8% in [15]; 7% in data set [16]. Moreover, the viability at 24 h, up to 50 µM in data set [18] and in data set [19] was above 80% in each case.
The compound `Cc1ccc(C(=O)Nc2ccc(CN3CCN(C)CC3)c(C(F)(F)F)c2)cc1C#Cc1cnc2cccnn12` gave a 50% inhibitory concentration (IC50) in [20] of 0.0007 µM.
Turning to `C=CC(=O)N1C(=O)CC(C)Sc2ccccc21` (stereo unspecified), the IC50 in [1] came to 20 µM; in [2], 227 µM; in [3] it was 730 µM; in data set [4], 199 µM; in data set [5], 837 µM.
In the case of `C=CC(=O)N1C(=O)CC(c2ccc(OC)cc2)Sc2ccccc21` (stereo unspecified), the IC50 turned out to be 6.2 µM in [1]; 32.9 µM in data set [2]; 83.2 µM in data set [3]; 92.1 µM in [4]; 43.2 µM in [5].

Values taken from ChEMBL document CHEMBL5036319, “Discovery of Novel Benzothiazepinones as Irreversible Covalent Glycogen Synthase Kinase 3β Inhibitors for the Treatment of Acute Promyelocytic Leukemia” (J Med Chem, 2021).
